For test [1], the system named is Mus musculus. Briefly: Effective dose to show narcotic analgesic activity was evaluated in mouse tail-flick test when administered subcutaneously. Format: functional. Particulars: sc. The procedure, abridged: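 Male Swiss-Webster mice (21-28 g), pretested twice; heat lamp set for a 2-4 s baseline flick with a 6.5 s cut-off. Three doses, 10 mice/dose, given sc. Latency read at 10-60 min. % of maximum possible increase taken at peak effect. ED50 with 95% CL from a log-dose probit plot (Litchfield–Wilcoxon).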
(In general: Thermal pain tests record how soon the animal reacts.)

The target in test [2] is Delta-type opioid receptor (Rattus norvegicus, UniProt P33533). Briefly: Binding affinity at Opioid receptor delta 1 in rat brain membrane was determined by using curve -fitting LIGAND([3H]DHM, [3H]DADL, [3H]DSLET, [3H]EKC). Format: cell membranes. The procedure, abridged:
(§1)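 Rat brain membranes in Tris pH 7.7, preincubated 1 h at 37 °C to strip endogenous opioids. 12 mg tissue per tube with tritiated ligand plus competitor, 1 h at 25 °C, then filtered. Nonspecific binding defined with 1.0 μM unlabeled form of the tracer. Each curve run twice at two tracer concentrations. Affinities from simultaneous LIGAND curve-fitting.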

The subject of test [3] is Mus musculus. Briefly: Antagonistic activity to show narcotic effect induced by subcutaneous administration of 21.08 umol/kg of morphine in mouse tail-flick test. Format: functional. The procedure, abridged: (§2)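 Male Swiss-Webster mice. Tail-flick latency read at 10, 20, 30, 45 and 60 min. % antagonism = 100 − (% agonism with morphine)/0.80, taken at peak effect. AD50 with 95% CL by Litchfield–Wilcoxon from the log-dose plot.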

Test [4] deals with Kappa-type opioid receptor (Cavia porcellus, UniProt P41144). Briefly: Binding affinity at Opioid receptor kappa 1 in guinea pig brain membrane determined by using [3H]U-69593 as radioligand. Format: cell membranes. The procedure, abridged: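 Guinea pig brain membranes prepared as for the rat assay (Tris pH 7.7, 1 h 37 °C preincubation). Displacement of [3H]U69,593 over 1 h at 25 °C, then filtered. Nonspecific binding with 1.0 μM unlabeled U69,593. Curves repeated twice at two tracer concentrations. Values by LIGAND analysis.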

A further test has as its target Mu-type opioid receptor (Rattus norvegicus, UniProt P33535). Briefly: Binding affinity at Opioid receptor mu 1 in rat brain membrane was determined by using curve-fitting ligands ([3H]DHM, [3H]DADL, [3H]DSLET, [3H]EKC). The format is cell membranes. The method, boiled down: as §1
Test [5] deals with Mus musculus. Briefly: Antagonistic activity to show narcotic effect induced by subcutaneous administration of 21.08 umol/Kg of morphine in mouse tail-flick test; NA=No antagonism. The format is functional, organism-based. The method, boiled down:
as §2

The source made the active and inactive calls. Some results are limits rather than exact numbers.

Sequence of Kappa-type opioid receptor (P41144 whole entry): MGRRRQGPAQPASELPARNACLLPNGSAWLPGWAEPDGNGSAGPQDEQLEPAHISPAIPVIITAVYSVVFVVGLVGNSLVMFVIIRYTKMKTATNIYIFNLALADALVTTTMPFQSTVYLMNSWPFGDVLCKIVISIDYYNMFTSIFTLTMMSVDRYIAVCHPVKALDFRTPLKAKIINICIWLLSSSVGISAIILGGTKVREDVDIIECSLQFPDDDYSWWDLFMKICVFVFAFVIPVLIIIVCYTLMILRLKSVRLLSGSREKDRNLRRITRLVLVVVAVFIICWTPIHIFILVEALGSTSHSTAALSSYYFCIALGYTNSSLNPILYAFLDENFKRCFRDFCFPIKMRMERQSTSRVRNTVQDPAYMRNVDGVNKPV
Sequence of Mu-type opioid receptor (P33535 whole entry): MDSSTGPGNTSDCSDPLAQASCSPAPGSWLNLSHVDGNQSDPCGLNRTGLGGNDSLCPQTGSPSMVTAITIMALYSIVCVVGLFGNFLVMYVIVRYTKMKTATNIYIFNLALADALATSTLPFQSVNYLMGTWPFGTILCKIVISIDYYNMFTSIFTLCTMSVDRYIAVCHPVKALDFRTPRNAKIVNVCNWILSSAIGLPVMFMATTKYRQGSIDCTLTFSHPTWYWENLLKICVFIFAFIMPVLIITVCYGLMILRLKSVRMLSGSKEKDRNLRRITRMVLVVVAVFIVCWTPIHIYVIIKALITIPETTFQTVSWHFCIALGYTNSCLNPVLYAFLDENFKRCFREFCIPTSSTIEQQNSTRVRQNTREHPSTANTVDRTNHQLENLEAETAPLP
Sequence of Delta-type opioid receptor (P33533 whole entry): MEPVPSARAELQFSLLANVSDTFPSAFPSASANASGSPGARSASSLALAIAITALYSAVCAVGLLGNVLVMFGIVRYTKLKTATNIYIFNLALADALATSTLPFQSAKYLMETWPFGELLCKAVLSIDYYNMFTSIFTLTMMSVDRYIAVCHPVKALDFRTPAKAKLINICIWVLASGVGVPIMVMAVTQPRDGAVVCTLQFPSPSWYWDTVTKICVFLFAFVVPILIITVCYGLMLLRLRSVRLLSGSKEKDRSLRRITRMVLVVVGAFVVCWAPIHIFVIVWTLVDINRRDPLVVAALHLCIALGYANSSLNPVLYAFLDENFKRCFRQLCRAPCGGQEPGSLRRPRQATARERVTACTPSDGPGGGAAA

As to `C=CCN1CCC[C@](C(=O)OCC)(c2cccc(O)c2)C1`, the ED50 – broadly, the midpoint of the dose-response relation – with Mus musculus [1] was above 229 µmol/kg. The Kd (commonly the free concentration of one partner at which half of the binding sites on the other are occupied at equilibrium, for simple one-to-one binding) came to 0.715 µM in test [2], 0.45 µM in test [4] and 0.026 µM at Mu-type opioid receptor. Also, the AD50 in the test with Mus musculus [3] was above 192 µM/kg.

Regarding `CCOC(=O)[C@]1(c2cccc(O)c2)CCCN(C)[C@H]1C`, in the test on Mus musculus [1], the ED50 was above 510 µmol/kg. The Kd turned out to be 0.91 µM in test [2], 1.9 µM in test [4] and 0.178 µM at Mu-type opioid receptor. In addition, the AD50 in the test with Mus musculus [3] came to 14 µM/kg.

Regarding `CCOC(=O)C1(c2ccccc2)CCN(C)CC1` [MEPERIDINE], the ED50 in the test on Mus musculus [1] is 25 µmol/kg. The AD50 result in the test on Mus musculus [5] was “inactive”.

With `C=CCN1CCC[C@](C(=O)OCC)(c2cccc(O)c2)[C@@H]1C`, in the test with Mus musculus [1], the ED50 was above 118 µmol/kg. Besides, the Kd is 0.77 µM in test [2], 0.83 µM in test [4] and 0.31 µM at Mu-type opioid receptor. Besides, the AD50 in the test on Mus musculus [3] was 112 µM/kg.

In the test with Mus musculus [1], `C=CCN1CC[C@]23c4c5ccc(O)c4O[C@H]2[C@@H](O)C=C[C@H]3[C@H]1C5` [NALORPHINE] showed a median effective dose (ED50) of 828 µmol/kg. Besides, the AD50 in the test with Mus musculus [3] worked out at 2 µM/kg.

Consider `CCOC(=O)[C@]1(c2cccc(O)c2)CCCN(CC2CC2)[C@H]1C`, for which the median effective dose (ED50) in the test with Mus musculus [1] was above 452 µmol/kg. For the same molecule, the results for the Kd (in test [2]; in test [4]; at Mu-type opioid receptor) were 0.625 µM, 0.83 µM and 0.154 µM, respectively. Moreover, the AD50 with Mus musculus [3] turned out to be 75 µM/kg.

`CCOC(=O)[C@]1(c2cccc(O)c2)CCCN(C)C1` came in with an ED50 with Mus musculus [1] above 290 µmol/kg. Also, the Kd came to 4 µM in test [2], 2.2 µM in test [4] and 0.036 µM on Mu-type opioid receptor. The AD50 in the test on Mus musculus [3] is 24 µM/kg.

On to `CCOC(=O)[C@]1(c2cccc(O)c2)CCCN(CC2CC2)C1`, for which it took a dose of 68 µmol/kg to reach the 50% effect level in the test with Mus musculus [1] (ED50). Besides, the values for the equilibrium dissociation constant (Kd) (in test [2]; in test [4]; at Mu-type opioid receptor) were 0.26 µM, 0.12 µM and 0.008 µM, respectively. Moreover, the AD50 in the test with Mus musculus [3] turned out to be 19 µM/kg.

`CCOC(=O)[C@]1(c2cccc(O)c2)CCCN(CCc2ccccc2)[C@H]1C` registered an ED50 in the test with Mus musculus [1] above 198 µmol/kg. Also, the dissociation constant (Kd) in test [2] is 0.17 µM; in test [4], 2.6 µM; at Mu-type opioid receptor it was 0.38 µM. In the test on Mus musculus [3], this molecule came in with an AD50 above 198 µM/kg.

The record behind these values is ChEMBL document CHEMBL1123989, “Effects of addition of a 2-methyl group to ethyl nipecotates (beta-meperidines) on receptor affinities and opiate agonist/antagonist activities” (J Med Chem, 1988).
